Measured values as given in ChEMBL document CHEMBL1135421, “2-(Anilinomethyl)imidazolines as alpha1 adrenergic receptor agonists: the discovery of alpha1a subtype selective 2'-alkylsulfonyl-substituted analogues” (J Med Chem, 2002).
Values joined by “and” are separate entries in the source; they are usually repeats but may differ in a detail not shown here. Identical values can stand only once.

What was measured:
[1] = target: T1, Alpha-2A adrenergic receptor (Homo sapiens, UniProt P08913); test: Agonist potency at Alpha-2A stably expressed in CHO cells.; format: functional, cell-based
T1 sequence (P08913 whole entry): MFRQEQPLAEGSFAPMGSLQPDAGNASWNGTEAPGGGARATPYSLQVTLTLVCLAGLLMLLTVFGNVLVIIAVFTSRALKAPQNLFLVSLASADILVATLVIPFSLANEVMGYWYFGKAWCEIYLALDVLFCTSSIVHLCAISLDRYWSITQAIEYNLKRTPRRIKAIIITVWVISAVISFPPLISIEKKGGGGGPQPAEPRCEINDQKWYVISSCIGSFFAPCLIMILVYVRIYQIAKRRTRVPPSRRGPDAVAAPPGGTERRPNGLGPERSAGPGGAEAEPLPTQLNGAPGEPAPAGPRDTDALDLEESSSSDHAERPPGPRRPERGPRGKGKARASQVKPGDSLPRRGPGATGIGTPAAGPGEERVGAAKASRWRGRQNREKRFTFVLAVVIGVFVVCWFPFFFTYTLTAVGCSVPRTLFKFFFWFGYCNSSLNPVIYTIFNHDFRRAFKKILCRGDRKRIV

[2] = target: T2, Alpha-2C adrenergic receptor (Homo sapiens, UniProt P18825); test: Agonist potency at Alpha-2C adrenergic receptor assayed in CHO cells expressing human Alpha-2C adrenergic receptor; format: functional, cell-based
T2 sequence (P18825 whole entry): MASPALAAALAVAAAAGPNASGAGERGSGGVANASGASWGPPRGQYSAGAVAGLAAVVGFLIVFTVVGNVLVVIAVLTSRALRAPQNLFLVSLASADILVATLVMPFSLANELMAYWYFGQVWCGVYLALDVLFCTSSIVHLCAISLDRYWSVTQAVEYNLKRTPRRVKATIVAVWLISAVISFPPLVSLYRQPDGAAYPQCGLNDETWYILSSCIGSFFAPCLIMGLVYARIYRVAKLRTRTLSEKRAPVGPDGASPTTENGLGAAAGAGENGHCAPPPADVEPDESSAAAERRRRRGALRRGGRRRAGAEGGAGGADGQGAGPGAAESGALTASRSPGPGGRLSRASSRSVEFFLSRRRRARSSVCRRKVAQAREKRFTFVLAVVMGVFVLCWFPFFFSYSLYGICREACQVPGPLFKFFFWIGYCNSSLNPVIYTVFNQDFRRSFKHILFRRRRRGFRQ

[3] = target: T3, Alpha-1A adrenergic receptor (Homo sapiens) (UniProt P35348); test: Efficacy as % of the maximal effect observed for nonselective agonist phenylephrine in rat-1 fibroblasts expressing human Alpha-1 adrenergic receptor; format: functional
T3 sequence (whole entry): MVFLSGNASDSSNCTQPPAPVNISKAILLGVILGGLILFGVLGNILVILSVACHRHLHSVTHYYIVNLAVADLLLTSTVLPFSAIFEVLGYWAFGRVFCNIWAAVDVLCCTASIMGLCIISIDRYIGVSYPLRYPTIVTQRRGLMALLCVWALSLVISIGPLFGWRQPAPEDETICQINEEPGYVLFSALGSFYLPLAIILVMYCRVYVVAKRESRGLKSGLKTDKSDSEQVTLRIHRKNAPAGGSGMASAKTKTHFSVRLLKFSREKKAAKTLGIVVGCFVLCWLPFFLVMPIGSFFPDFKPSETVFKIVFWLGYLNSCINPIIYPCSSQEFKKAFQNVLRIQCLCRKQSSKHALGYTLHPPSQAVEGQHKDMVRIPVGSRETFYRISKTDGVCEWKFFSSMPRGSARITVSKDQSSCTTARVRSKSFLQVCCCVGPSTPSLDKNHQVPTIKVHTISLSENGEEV
Procedure, shortened: (§1)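 Rat-1 fibroblasts expressing human α1a/α1b/α1d, grown in DMEM with 10% heat-inactivated FBS and 0.6 mg/mL G418, plated 6000 cells/well and cultured 48 h at 37 °C. Loaded 2 h at 37 °C with Calcium Green (4 μM), 0.2% pluronic acid and 2.5 mM probenecid in HEPES buffer pH 7.4. FLIPR read at room temperature: 10 s baseline, then 50 s after compound. 11-point curves as % of 40 μM phenylephrine response, top concentration typically 5 μM.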

[4] = target: T1, Alpha-2A adrenergic receptor; test: Affinity to human Alpha-2A adrenergic receptor determined by radioligand binding techniques from chinese hamster ovary (CHO) cells; format: cell-based
[5] = target: T4, Alpha-1D adrenergic receptor (Homo sapiens, UniProt P25100); test: Agonist potency at Alpha-1D adrenergic receptor assayed in rat-1 fibroblasts expressing human Alpha-1D adrenergic receptor; format: functional; procedure, shortened: as §1
T4 sequence (P25100 whole entry): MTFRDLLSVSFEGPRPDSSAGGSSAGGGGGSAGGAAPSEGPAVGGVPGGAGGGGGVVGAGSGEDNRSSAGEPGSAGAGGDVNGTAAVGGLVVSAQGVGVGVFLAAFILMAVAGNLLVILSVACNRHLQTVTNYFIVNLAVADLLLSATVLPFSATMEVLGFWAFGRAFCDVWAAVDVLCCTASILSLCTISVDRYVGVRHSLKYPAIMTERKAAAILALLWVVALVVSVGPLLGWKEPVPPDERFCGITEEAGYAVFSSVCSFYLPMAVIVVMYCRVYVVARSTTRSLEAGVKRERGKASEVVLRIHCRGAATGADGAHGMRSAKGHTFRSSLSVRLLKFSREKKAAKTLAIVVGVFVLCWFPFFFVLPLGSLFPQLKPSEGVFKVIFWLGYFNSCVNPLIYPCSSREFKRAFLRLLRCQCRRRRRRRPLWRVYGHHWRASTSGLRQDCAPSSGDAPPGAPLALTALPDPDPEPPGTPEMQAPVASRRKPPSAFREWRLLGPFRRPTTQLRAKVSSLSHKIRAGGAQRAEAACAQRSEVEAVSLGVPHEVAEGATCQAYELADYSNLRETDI

[6] = target: T5, Alpha-2A adrenergic receptor (Homo sapiens) (UniProt P08913); test: Efficacy as percentage of the maximal effect observed for nonselective agonist UK-14304 in CHO cells expressing human Alpha-2A adrenergic receptor; format: functional, cell-based
T5 sequence (whole entry): T1 sequence (P08913 whole entry)

[7] = target: T6, Alpha-1B adrenergic receptor (Homo sapiens, UniProt P35368); test: Agonist potency at Alpha-1B adrenergic receptor expressed in rat-1 fibroblasts; format: functional
T6 sequence (P35368 whole entry): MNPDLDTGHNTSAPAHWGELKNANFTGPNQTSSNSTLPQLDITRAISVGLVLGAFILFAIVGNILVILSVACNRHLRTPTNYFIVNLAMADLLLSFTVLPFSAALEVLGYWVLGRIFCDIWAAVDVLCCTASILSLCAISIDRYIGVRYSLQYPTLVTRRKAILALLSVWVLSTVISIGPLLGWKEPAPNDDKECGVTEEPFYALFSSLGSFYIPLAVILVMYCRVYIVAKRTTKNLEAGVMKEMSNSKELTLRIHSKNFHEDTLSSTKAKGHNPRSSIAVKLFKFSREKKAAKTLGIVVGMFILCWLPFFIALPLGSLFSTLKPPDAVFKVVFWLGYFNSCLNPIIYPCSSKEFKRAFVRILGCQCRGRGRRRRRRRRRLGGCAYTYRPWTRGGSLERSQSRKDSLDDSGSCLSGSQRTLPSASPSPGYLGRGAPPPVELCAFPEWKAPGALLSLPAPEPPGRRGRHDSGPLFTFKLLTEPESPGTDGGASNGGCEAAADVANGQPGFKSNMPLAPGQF

Row | EC50 [1] | EC50 [2] [nM] | SMILES | Max [3] [%] | Ki [4] [nM] | EC50 [5] [nM] | Max [6] [%] | EC50 [7] [nM]
1 | > 10000 nM | 447 | CS(=O)(=O)c1cccc(F)c1NCC1=NCCN1 | 106 | 871 | > 100000 | 38 | > 100000
2 |  |  | CS(=O)(=O)c1c(F)cccc1NCC1=NCCN1 |  | > 7940 | > 100000 | 64 | > 100000
3 |  |  | CS(=O)(=O)c1cc(F)ccc1NCC1=NCCN1 | 61 | 398 |  | 19 | > 100000
4 |  |  | CCCS(=O)(=O)c1ccccc1NCC1=NCCN1 | 115 |  |  | 23 | 
5 |  |  | CSc1ccccc1NCC1=NCCN1 |  | 47.9 |  | 76 | 
6 |  |  | CC(C)Sc1ccccc1NCC1=NCCN1 | 115 | 81.3 | > 5010 | 64 | 61.7
7 |  |  | CC(C)S(=O)(=O)c1ccccc1NCC1=NCCN1 | 70 | 2950 | > 5010 |  | > 10000
8 | > 10000 nM | 3160 | CS(=O)(=O)c1ccccc1NCC1=NCCN1 | 103 | 5620 |  | 11 | > 100000
9 | 316 nM | 100 | CSc1cc(F)ccc1NCC1=NCCN1 | 93 | 58.9 | 9.12 | 47 | 6.03
10 | 25.1 nM | 5.62 | CSc1ccc(F)cc1NCC1=NCCN1 | 90 | 18.2 | 21.9 | 96 | 1.86
11 | 447 nM and 200 nM |  | COc1ccc(SC)c(NCC2=NCCN2)c1 | 101 | 219 | 5.01 | 52 | 3.63
12 |  |  | C[S+]([O-])c1ccccc1NCC1=NCCN1 (centres undefined) | 91 | 977 |  | 21 | > 100000
13 |  |  | CCS(=O)(=O)c1ccccc1NCC1=NCCN1 | 115 | 1320 | > 100000 | 10 | > 100000
14 | > 10000 nM | 2000 | CS(=O)(=O)c1ccc(F)cc1NCC1=NCCN1 | 96 | 4470 | > 100000 | 18 | > 100000
15 | > 10000 nM | > 10000 | CS(=O)(=O)c1ccc(C(F)(F)F)cc1NCC1=NCCN1 | 95 | > 7940 | > 100000 | 33 | > 100000
16 |  |  | CSc1c(F)cccc1NCC1=NCCN1 | 91 | 166 | 33.9 | 102 | 85.1
17 | > 10000 nM | 1120 | Cc1ccc(S(C)(=O)=O)c(NCC2=NCCN2)c1 | 98 | 3890 | > 2000 | 24 | 141

Row | SMILES | EC50 [1] | EC50 [2] [nM] | Max [3] [%] | Ki [4] [nM] | EC50 [5] [nM] | Max [6] [%] | EC50 [7] [nM]
18 | CCSc1ccccc1NCC1=NCCN1 |  | 28.2 | 109 | 81.3 | 51.3 | 67 | 13.8
19 | CS(=O)(=O)c1ccc(Cl)cc1NCC1=NCCN1 | > 10000 nM | 794 | 91 | > 7940 | > 100000 | 42 | 61.7
20 | CSc1ccc(C(F)(F)F)cc1NCC1=NCCN1 | > 10000 nM | 7.94 | 111 | 200 | 43.7 | 40 | 6.03
21 | CSc1ccc(C)cc1NCC1=NCCN1 | 25.1 nM | 8.91 | 101 | 63.1 | 0.912 | 87 | 0.417
22 | CSc1ccc(Cl)cc1NCC1=NCCN1 | 6.31 nM | 2.82 | 82 | 41.7 | 2.69 | 93 | 0.501
23 | CS(=O)(=O)c1cc(Cl)ccc1NCC1=NCCN1 | > 10000 nM | > 10000 | 41 | 5010 | > 100000 | 38 | 
